# Reference: article PMC8475556 (Oncoimmunology, 2021)
# Read-outs that look alike come from different tables or passages of the source. *1 amine or outer side, *2 acyl side, *3 side chain or, on linkers, in order; H or OH if unused. Where a SMILES comes first, the peptide text is derived from it. Bridges are numbered along the chain shown (N, C = ends). Roman numbers before positions name the chains, in order. [ ]: non-standard residue; d: D form. Hexamethylenediamine = C(CCCN[*:2])CCN[*:1]; Dip = N[C@H](C(=O)O)C(c1ccccc1)c1ccccc1; Chg = N[C@H](C(=O)O)C1CCCCC1; NMeA = CN[C@@H](C)C(=O)O
# Experiments:
# TRAF1 [1] = experiment: TRAF1 by flow cytometry in live primary CLL cells on OP9 after 24 h treatment; type: cell-based, human; conditions: for effect on TRAF1 expression: primary CLL cells, 24 h
# primary CLL cells = experiment: Cell death; type: cell-based, human; conditions: for IC50: Homo sapiens, CLL cell, read-out: IC50 for cell death; for primary CLL cells died: cleaved caspase-3
# Bcl-2 = Bcl-2 by flow cytometry in live primary CLL cells after 24 h treatment; type: cell-based, human; conditions: for IC50: Homo sapiens, CLL cell, read-out: IC50 for lowering Bcl-2 (Bcl-2 dMFI)
# Method in brief: (§1)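 Primary CLL cells were thawed and resuspended at 8 × 10^6 cells/mL in high-glucose complete medium (2.5 g/L total glucose). They were plated at 2 × 10^6 per well on confluent OP9 stroma, rested overnight, then treated 24 h with test compound at 0.1% DMSO final. Staining: Fc block, viability dye, CD19/CD5, Foxp3-buffer fix/perm, then intracellular Bcl-2 BV421 or Mcl-1 AF647. Live CD5+CD19+ gate; dMFI = MFI minus FMO; n = 6 donors, 2 experiments pooled.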
# Mcl-1 = Mcl-1 by flow cytometry in live primary CLL cells after 24 h treatment; type: cell-based, human; conditions: for IC50: Homo sapiens, CLL cell, read-out: IC50 for lowering Mcl-1 (Mcl-1 dMFI)
# Method in brief: as §1
# pNF-κB p65 = pNF-κB p65 phosphoflow in live primary CLL cells after 24 h treatment; type: cell-based, human; conditions: for IC50: Homo sapiens, CLL cell, read-out: IC50 for decrease in pNF-κB p65 (dMFI)
# pS6 = pS6 phosphoflow in live primary CLL cells after 24 h treatment; type: cell-based, human; conditions: for IC50: Homo sapiens, CLL cell, read-out: IC50 for decrease in pS6 (dMFI)
# pERK [2] = experiment: pERK phosphoflow in live primary CLL cells after 24 h treatment; type: cell-based, human; conditions: for IC50: Homo sapiens, CLL cell, read-out: IC50 for decrease in pERK (dMFI)
# [3] = system: TRAF1 in the CD40 signaling complex; type: cell-based, human; conditions: BV6 5 μM
# Method in brief: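 shCTL or shPKN1 RAJI cells (6 × 10^6) received cycloheximide 3 μg/ml for the indicated times, ± BV6 5 μM, and were lysed in 1% NP-40 with protease/phosphatase inhibitors. For IP1, Protein G magnetic beads were loaded with 0.5 μg anti-CD40 (10 min, RT), then incubated with lysate overnight at 4°C. Unbound material was re-precipitated with 0.5 μg anti-TRAF1 (IP2). Both IPs and lysates were western blotted for TRAF1.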
# PRK1(h) = PRK1(h) (Homo sapiens, UniProt Q16512); experiment: Dose titration of selected inhibitors against PKN1 kinase activity in vitro; type: biochemical
# TRAF1 [4] = type: cell-based, human; conditions: 24 h; for IC50: Homo sapiens, Raji, read-out: IC50 for reducing TRAF1; for effect on TRAF1 levels: RAJI cells, 0.1 nM-10 μM
# Method in brief: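 shCTL RAJI cells were seeded at 2 × 10^5 per well in RPMI 1640 with 10% FCS, 2-ME, glutamine, pen/strep and non-essential amino acids. Test compound was added at 0.1 nM–10 μM (0.1% DMSO final) for 24 h. Staining: Fc block, viability dye, Foxp3-buffer fixation/permeabilisation, rat anti-TRAF1 (clone 1F3) with goat anti-rat PE secondary. TRAF1 dMFI = MFI minus FMO background.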
# pERK [5] = experiment: pERK by flow cytometry in RAJI cells after 24 h inhibitor treatment; type: cell-based, human
# Sequence of PRK1(h) (Q16512 whole entry): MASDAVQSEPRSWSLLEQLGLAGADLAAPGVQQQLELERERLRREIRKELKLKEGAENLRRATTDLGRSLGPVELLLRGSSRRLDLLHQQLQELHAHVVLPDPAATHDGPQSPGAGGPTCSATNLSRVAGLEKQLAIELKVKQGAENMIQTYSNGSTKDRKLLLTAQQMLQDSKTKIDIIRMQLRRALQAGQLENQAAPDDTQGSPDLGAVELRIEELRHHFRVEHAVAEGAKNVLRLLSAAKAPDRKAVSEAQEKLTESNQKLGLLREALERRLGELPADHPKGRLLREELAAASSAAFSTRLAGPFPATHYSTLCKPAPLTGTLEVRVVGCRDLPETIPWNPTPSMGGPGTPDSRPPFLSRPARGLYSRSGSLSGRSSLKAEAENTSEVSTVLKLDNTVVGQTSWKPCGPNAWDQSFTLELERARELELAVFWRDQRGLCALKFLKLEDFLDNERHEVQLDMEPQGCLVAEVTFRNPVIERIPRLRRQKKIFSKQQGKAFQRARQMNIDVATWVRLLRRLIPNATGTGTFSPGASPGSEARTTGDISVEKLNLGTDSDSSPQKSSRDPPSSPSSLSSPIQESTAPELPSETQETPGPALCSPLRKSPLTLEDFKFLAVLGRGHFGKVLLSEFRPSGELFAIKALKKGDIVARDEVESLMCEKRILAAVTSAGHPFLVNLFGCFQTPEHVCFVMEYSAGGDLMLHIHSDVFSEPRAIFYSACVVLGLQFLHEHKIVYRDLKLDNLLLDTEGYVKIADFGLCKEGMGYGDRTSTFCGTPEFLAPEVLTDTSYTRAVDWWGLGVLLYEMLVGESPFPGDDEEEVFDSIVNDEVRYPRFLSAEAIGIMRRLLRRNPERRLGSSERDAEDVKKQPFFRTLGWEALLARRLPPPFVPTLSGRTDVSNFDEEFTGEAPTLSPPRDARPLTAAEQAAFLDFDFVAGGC
smiles,measurement,setting,value
Clc1ccc(C2(c3ccc(-c4cn[nH]c4)cc3)CCNCC2)cc1 [AT7867],effect on TRAF1 expression,TRAF1 [1],no effect
same,effect on cell death,"primary CLL cells; primary CLL cells, 24 h",no effect
same,effect on Bcl-2 expression,Bcl-2; primary CLL cells,did not affect
same,effect on Mcl-1 expression,Mcl-1; primary CLL cells,did not affect
same,effect on levels of pNF-κB,pNF-κB p65; primary CLL cells,did not affect
same,effect on pS6,pS6; primary CLL cells,slightly reduced
same,effect on pERK,pERK [2]; primary CLL cells,slightly reduced
CN[C@@H](C)C(=O)N[C@H](C(=O)N1CCC[C@H]1C(=O)N[C@H](C(=O)NCCCCCCNC(=O)[C@@H](NC(=O)[C@@H]1CCCN1C(=O)[C@@H](NC(=O)[C@H](C)NC)C1CCCCC1)C(c1ccccc1)c1ccccc1)C(c1ccccc1)c1ccccc1)C1CCCCC1 [BV6] (I: H-[NMeA][Chg]P[Dip] / II: H-[NMeA][Chg]P[Dip]; linker I:C-II:C via Hexamethylenediamine),cytosolic pool of TRAF1 (IP2),"[3]; RAJI cells, cycloheximide",not sensitive
same,CD40 associated TRAF1 protein,"[3]; shCTL RAJI cells (presence of PKN1), cycloheximide 6 h",rescued
same,CD40 associated TRAF1 protein,"[3]; shPKN1 RAJI cells (absence of PKN1), cycloheximide",partially rescued
CC(=O)c1cnc2ccc(-c3cc(Cl)c(O)c(Cl)c3)nc2c1N[C@H]1CC[C@H](CN(C)C)CC1 [OTSSP167],IC50,PRK1(h),11 nM
same,IC50,TRAF1 [4],18 nM
same,pERK levels,pERK [5],decreased only at the highest levels
same,IC50,primary CLL cells; 24 h,45.9 nM
same,reduction of IC50 for cell death compared to treatment alone,primary CLL cells; OTSSP167 with 1 nM venetoclax versus OTSSP167 alone,1.9 fold
same,cells survived treatment,"primary CLL cells; primary CLL cells, suboptimal concentration 50 nM",20–50%
same,primary CLL cells died,"primary CLL cells; suboptimal 10 nM alone, 24 h",< 15%
same,IC50,Bcl-2,49.8 nM
same,IC50,Mcl-1,25.7 nM
same,IC50,pNF-κB p65,320 nM
same,IC50,pS6,310 nM
same,IC50,pERK [2],1040 nM
CCCCNc1ncc2c(-c3ccc(CN4CCN(C)CC4)cc3)cn([C@H]3CC[C@H](O)CC3)c2n1 [UNC-2025],effect on TRAF1 levels,TRAF1 [4],increased rather than decreased
CC(C)c1cc(CNc2nc(Nc3cc(C4CC4)[nH]n3)cc(N3CCN(C)CC3)n2)on1 [XL-228],IC50,TRAF1 [4],2300 nM
same,cells survived treatment,"primary CLL cells; primary CLL cells, suboptimal concentration 4 μM",20–50%
same,IC50,Bcl-2,3520 nM
same,IC50,Mcl-1,2540 nM
same,IC50,pNF-κB p65,2470 nM
same,IC50,pS6,1440 nM
same,IC50,pERK [2],2230 nM
"CC1(COc2ccc3c(c2)ncn3-c2ccc3cccc(N4CCC(N)CC4)c3n2)COC1 [crenolanib, Crenolanib]",effect on TRAF1 levels,TRAF1 [4],increased rather than decreased
"CC(C)NC[C@@H](C(=O)N1CCN(c2ncnc3c2[C@H](C)C[C@H]3O)CC1)c1ccc(Cl)cc1 [ipatasertib, Ipatasertib]",IC50,TRAF1 [4],> 10000 nM
C[C@@H]1CCN(C(=O)CC#N)C[C@@H]1N(C)c1ncnc2[nH]ccc12 [tofacitinib],effect on TRAF1 levels,TRAF1 [4],minimal effects
"Cn1ncc(Cl)c1-c1cc(C(=O)N[C@H](CN)Cc2ccc(F)c(F)c2)oc1Cl [uprosertib, Uprosertib]",IC50,TRAF1 [4],4900 nM
CC1(C)CCC(CN2CCN(c3ccc(C(=O)NS(=O)(=O)c4ccc(NCC5CCOCC5)c([N+](=O)[O-])c4)c(Oc4cnc5[nH]ccc5c4)c3)CC2)=C(c2ccc(Cl)cc2)C1 [venetoclax],patients whose CLL cells were enriched for TRAF1hi cells after treatment,TRAF1 [1]; dose that resulted in approximately 50% death,4 of 6
same,effect on TRAF1 expression,TRAF1 [1],lack of effect
same,IC50,primary CLL cells; 24 h,9.91 nM
same,primary CLL cells died,"primary CLL cells; suboptimal 1 nM alone, 24 h",< 15%
same,decrease of IC50 for cell death compared to treatment alone,primary CLL cells; venetoclax with 10 nM OTSSP167 versus venetoclax alone,5.8 fold
